# From PubChem BioAssay AID2378 (NMMLSC, 2010)
# Target: Cell division control protein 42 homolog (Homo sapiens) (UniProt P60953)
# Experiment: compound effect on Cdc42 GTP saturation binding, late-stage follow-up, mechanism study for Ras-family GTPase inhibitor project, biochemical, EDTA buffer, varying GTP (AID 2378)
# Conditions: GST-Cdc42 beads, BODIPY-GTP binding, flow cytometry
# Outline: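 Assay system: GST-Cdc42 on glutathione beads | Quantity: 4 µM GST-Cdc42 for bead loading | Doses: 10 µM compound, single dose | Times: 4 °C overnight capture, 2 min pre-incubation | Detection: Flow cytometry measurement of bead-associated BODIPY-GTP fluorescence | Read-out basis: GTP Bmax and Kd from one-site hyperbolic fit of specific binding | Benchmarks: DMSO vehicle reference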
# Sequence of Cell division control protein 42 homolog (Homo sapiens) (P60953 whole entry, looked up): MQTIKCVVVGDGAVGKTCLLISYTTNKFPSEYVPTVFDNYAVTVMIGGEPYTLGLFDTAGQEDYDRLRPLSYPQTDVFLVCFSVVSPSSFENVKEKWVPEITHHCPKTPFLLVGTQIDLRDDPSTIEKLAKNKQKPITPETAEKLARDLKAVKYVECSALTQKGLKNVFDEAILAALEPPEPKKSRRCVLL
smiles,measurement,setting,value
COc1ccc(C2CC(c3ccccc3)=NN2c2ccc(S(N)(=O)=O)cc2)cc1 (configuration not stated),Bmax with compound,"at 10 µM, stronger effect = lower value",19800
same,Kd,measured here: GTP Kd with compound,46.4 nM
